Screens deposited in PubChem BioAssay by Broad Institute.
IDH1 R132H inh – blocks human IDH1 R132H reductase activity; 0.18% of 70,000 active; AID 624101; inhibition, % at 10 µM; diaphorase/resazurin fluorescence, 60 min; in the data active means inhibition above about 34%;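 further: 0% = DMSO and 100% = no enzyme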
Target sequence (O75874 whole entry R132H): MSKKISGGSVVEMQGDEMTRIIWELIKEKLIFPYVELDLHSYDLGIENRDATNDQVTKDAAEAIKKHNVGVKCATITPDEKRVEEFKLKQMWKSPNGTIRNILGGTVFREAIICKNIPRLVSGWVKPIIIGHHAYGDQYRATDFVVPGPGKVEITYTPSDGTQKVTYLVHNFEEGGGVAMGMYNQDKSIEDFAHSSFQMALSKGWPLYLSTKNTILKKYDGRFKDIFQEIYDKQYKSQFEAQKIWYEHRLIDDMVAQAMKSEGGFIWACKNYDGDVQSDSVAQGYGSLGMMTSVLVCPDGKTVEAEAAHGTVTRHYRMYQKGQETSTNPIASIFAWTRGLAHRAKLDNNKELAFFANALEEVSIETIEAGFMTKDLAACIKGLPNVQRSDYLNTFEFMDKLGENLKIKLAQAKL
KDM4C inh – blocks human GASC-1 (KDM4C) demethylase activity | Q9H3R0 | GST-KDM4C 2-372, H3K9me3 peptide, LANCE TR-FRET | inhibition, % at 12.5 µM | 0.15% of 96,000 active | AID 720574;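 active means mean replicate inhibition above about 25%, with at least 55% of replicates also reaching it, limit read from the data, passing the limit was not always enough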
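Material: GST-tagged GASC-1 (JMJD2C) catalytic fragment, aa 2-372 / Quantity: enzyme final amount 10 nM / Medium: HEPES buffer, pH 7.5, plus ascorbate / Doses: one test concentration per compound / Incubation: 30 min reaction, 60 min detection, RT / Measured by: LANCE TR-FRET / Read-out: inhibition from TR-FRET ratio decrease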
T cruzi growth-1 – T. cruzi proliferation inhibition; inhibition, % at 8.34 µM; T. cruzi beta-gal in NIH3T3, GalScreen luminescence, 90 h; 5.9% of 77,000 active;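 active means mean inhibition above about 93%, with at least 55% of replicates each passing it, limit read from the data, passing the limit was not always enough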
T cruzi growth-2 – inhibitors of T. cruzi proliferation. shares compounds with T cruzi growth-1. T. cruzi beta-gal in NIH3T3, GalScreen luminescence, 90 h. inhibition, % at 8.35 µM. 72% of 5,600 active;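 active means mean replicate inhibition above about 95% and at least 55% of replicates individually reaching it, limit read from the data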
T cruzi growth-3 – inhibitors of T. cruzi proliferation. shares compounds with T cruzi growth-1. T. cruzi beta-gal in NIH3T3, GalScreen luminescence, 90 h. inhibition, % at 2.09 µM. 21% of 5,600 active;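 active means mean inhibition above about 95%, with at least 55% of replicates also reaching it, limit read from the data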;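 further: plate controls were neutral control median for no effect and positive control median for full effect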
3T3 cytotox – cytotoxicity in mouse NIH/3T3 fibroblasts; NIH/3T3 viability, CellTiter-Glo ATP luminescence, 90 h; 14% of 5,600 active; cytotoxicity (signal decrease), % at 8.35 µM; shares compounds with T cruzi growth-1;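 active means mean signal decrease across replicates above about 35% based on untreated-well scatter, with enough replicates individually passing, limit read from the data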;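 further: 0% = median of neutral control wells and 100% = median of positive control wells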
3T3 cytotox 2 – cytotoxicity in mouse NIH/3T3 fibroblasts | shares compounds with T cruzi growth-1 | NIH/3T3 viability, CellTiter-Glo ATP luminescence, 90 h | inhibition, % at 24.9 µM | 56% of 5,600 active;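 active means mean loss of cell viability signal at or above a set limit, and enough replicates individually reaching it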;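 further: 0% = median of neutral control wells and 100% = median of positive control wells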
Starred values were filed as active, the others as inactive. This is one part of a sample in which hits are shown more often than they occur.

Screening C/C=C/c1ccc2c(c1)O[C@H](CN(C)C(=O)Nc1cccc(F)c1)[C@H](C)CN([C@@H](C)CO)S2(=O)=O returned IDH1 R132H inh -5.0, KDM4C inh -4.4 and T cruzi growth-1 93.4.
For COCCNC(=O)C[C@@H]1C[C@@H]2c3cc(NS(C)(=O)=O)ccc3O[C@@H]2[C@H](CO)O1 the results were IDH1 R132H inh -0.7, KDM4C inh -1.0 and T cruzi growth-1 29.7.
Screening C[C@@H]1CN([C@@H](C)CO)C(=O)Cc2cc(NC(=O)CCN3CCOCC3)ccc2O[C@H]1CN(C)Cc1ccccc1 returned IDH1 R132H inh inconclusive, KDM4C inh 6.3 and T cruzi growth-1 4.2.
`COc1cc(-n2nnnc2SCC(=O)Nc2cccc(Cl)c2Cl)c(OC)cc1Cl` gave IDH1 R132H inh 0.6.
CCCC#Cc1ccc([C@H]2[C@H](CO)N3CCCCN(S(=O)(=O)Cc4ccccc4)C[C@@H]23)cc1 was read as KDM4C inh -2.2, T cruzi growth-1 97.3*, T cruzi growth-2 101.4*, T cruzi growth-3 61.0, 3T3 cytotox 39.3* and 3T3 cytotox 2 104.1*.
`C[C@H]1CN([C@@H](C)CO)C(=O)c2cc(C#CC3CC3)cnc2O[C@H]1CN(C)S(=O)(=O)c1cccc(F)c1` gave KDM4C inh -1.3 and T cruzi growth-1 51.4.
For COc1ccccc1NC(=O)N1CC[C@@H]2[C@H]1c1cc(-c3ccc(F)cc3)ccc1N(C)[C@@H]2CO the results were KDM4C inh -0.2, T cruzi growth-1 112.0*, T cruzi growth-2 97.6*, T cruzi growth-3 107.3*, 3T3 cytotox 14.5 and 3T3 cytotox 2 33.9*.
`O=C(c1ccc(F)cc1)N1CCCCN2[C@H](C1)[C@H](c1ccc(C#CC3(O)CCCC3)cc1)[C@@H]2CO` gave KDM4C inh -1.5 and T cruzi growth-1 43.8.
`CCCNC(=O)N(C)C[C@@H]1Oc2cc(C#CCC(C)C)ccc2S(=O)(=O)N([C@H](C)CO)C[C@@H]1C` gave IDH1 R132H inh 0.1, KDM4C inh -1.3 and T cruzi growth-1 61.9.
For C[C@H]1CN([C@@H](C)CO)S(=O)(=O)c2ccc(C#CCC3CCCC3)cc2O[C@H]1CN(C)C(=O)CN(C)C the results were IDH1 R132H inh -0.2, KDM4C inh -0.8 and T cruzi growth-1 106.7.
For CN1C(=O)c2cc(NC(=O)c3cccc(C(F)(F)F)c3)ccc2OC[C@@H]2O[C@@H](CC(=O)NCCN3CCCC3)CC[C@H]21 the results were KDM4C inh 3.5 and T cruzi growth-1 2.3.
CN(C)C(=O)C[C@@H]1C=C[C@@H](NC(=O)C2CC2)[C@@H](CO)O1 was read as IDH1 R132H inh 0.0 and KDM4C inh 2.1.
Screening O=C(Nc1cc(F)ccc1F)N1CCCCN2[C@H](C1)[C@@H](c1ccc(-c3cccnc3)cc1)[C@@H]2CO returned KDM4C inh -1.9 and T cruzi growth-1 70.0.
Cc1ccc(-c2ccc3c(c2)O[C@H](CN(C)Cc2cccnc2)[C@H](C)CN([C@H](C)CO)S3(=O)=O)cc1 was read as KDM4C inh 1.1 and T cruzi growth-1 73.0.
For Cc1noc(C)c1S(=O)(=O)N(C)C[C@H]1OCCCC[C@H](C)Oc2ccc(NC(=O)Cc3ccccc3)cc2C(=O)N([C@H](C)CO)C[C@@H]1C the results were KDM4C inh -0.7 and T cruzi growth-1 76.6.
`CN(C)C(=O)c1cccc(-c2ccc3c(c2)[C@H]2[C@H](CCN2C(=O)C2CCOCC2)[C@@H](CO)N3)c1` gave KDM4C inh -0.1, T cruzi growth-1 inconclusive, T cruzi growth-2 98.6*, T cruzi growth-3 31.5, 3T3 cytotox -39.3 and 3T3 cytotox 2 -8.9.
Screening COc1ccc(-c2ccc([C@H]3[C@@H](CO)N4CCCCN(C(=O)NC(C)C)C[C@H]34)cc2)cc1 returned KDM4C inh 0.2, T cruzi growth-1 104.2*, T cruzi growth-2 110.4*, T cruzi growth-3 76.6, 3T3 cytotox -10.5 and 3T3 cytotox 2 85.4*.
